# ChEMBL document CHEMBL2010643 (Bioorg Med Chem Lett, 2012)
# Calls of active or inactive are those of the source. The calls are words filed in the database; no cut-off is given here.
# Key:
# [1] = biological target: Serine/threonine-protein kinase TBK1 (Homo sapiens) (UniProt Q9UHD2); assay: Inhibition of TBK1 assessed as residual activity at 1 uM relative to control
# [2] = biological target: Mitogen-activated protein kinase 14 (Homo sapiens) (UniProt Q16539); assay: Inhibition of p38alpha MAPK assessed as residual activity at 10 uM relative to control
# Outline: (§1)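 Radioactivity-based enzymatic kinase assays run across a 124-kinase profiling panel (Dundee), reporting the remaining kinase activity relative to a control.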
# [3] = biological target: T1, Leucine-rich repeat serine/threonine-protein kinase 2 (Homo sapiens, UniProt Q5S007); assay: Inhibition of wild-type LRRK2 phosphorylation at Ser935 expressed in HEK293 cells after 90 mins by immunoblot analysis; type: cell-based
# Outline: (§2)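 HEK293 cells stably expressing wild-type GFP-LRRK2 exposed to DMSO or increasing inhibitor concentrations for 90 min. Lysates immunoblotted for LRRK2 phosphorylated at Ser910 and Ser935 and for total LRRK2.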
# [4] = biological target: Serine/threonine-protein kinase pim-3 (Homo sapiens) (UniProt Q86V86); assay: Inhibition of PIM3 assessed as residual activity at 10 uM relative to control
# [5] = biological target: Serine/threonine-protein kinase PLK1 (Homo sapiens) (UniProt P53350); assay: Inhibition of PLK1 assessed as residual activity at 1 uM relative to control
# [6] = system: Plasma; assay: AUClast in Swiss albino mouse plasma at 10 mg/kg, po; type: ADME, organism-based; parameters: time 0 - last, dose 10 mg/kg, route oral; conditions: in vivo
# Outline: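 Male Swiss Albino mice were given a single dose, either intravenous at 1 mg/kg or oral at 10 mg/kg. AUClast was measured in plasma and in brain. Half-life, plasma clearance, volume of distribution and oral bioavailability were derived from the plasma data.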
# [7] = biological target: Eukaryotic elongation factor 2 kinase (Homo sapiens) (UniProt O00418); assay: Inhibition of EF2K assessed as residual activity at 1 uM relative to control
# Outline: (§3)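 Standard radioactivity-based enzymatic assays were run across a 124-kinase panel (Dundee profiling), with compound at 1 µM. Kinase activity was expressed relative to control.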
# [8] = biological target: Tyrosine-protein kinase ZAP-70 (Homo sapiens) (UniProt P43403); assay: Inhibition of ZAP70 assessed as residual activity at 10 uM relative to control; outline: as §1
# [9] = biological target: Insulin receptor-related protein (Homo sapiens) (UniProt P14616); assay: Inhibition of IRR assessed as residual activity at 1 uM relative to control
# [10] = biological target: Mitogen-activated protein kinase kinase kinase 1 (Homo sapiens) (UniProt Q13233); assay: Inhibition of MEKK1 assessed as residual activity at 1 uM relative to control
# [11] = biological target: Proto-oncogene tyrosine-protein kinase Src (Homo sapiens) (UniProt P12931); assay: Inhibition of Src assessed as residual activity at 10 uM relative to control
# [12] = biological target: MAP kinase-activated protein kinase 5 (Homo sapiens) (UniProt Q8IW41); assay: Inhibition of PRAK assessed as residual activity at 1 uM relative to control
# [13] = biological target: Serine/threonine-protein kinase pim-2 (Homo sapiens) (UniProt Q9P1W9); assay: Inhibition of PIM2 assessed as residual activity at 1 uM relative to control
# [14] = system: Mus musculus; assay: Inhibition of LRRK2 phosphorylation at Ser935 in C57BL/6 mouse brain at 10 to 50 mg/kg, po administered for 8 hrs followed by 2 hrs dosing; type: functional, organism-based
# Outline: (§4)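 Mice were dosed by oral gavage at 10 or 50 mg/kg. Brain, spleen and kidney were collected. Endogenous LRRK2 was resolved by SDS–PAGE and blotted with phospho-specific antibodies to Ser910 and Ser935 and with an antibody to total LRRK2.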
# [15] = system: Leucine-rich repeat serine/threonine-protein kinase 2 (Homo sapiens), Q5S007 [A2016T]; assay: Inhibition of LRRK2 A2016T mutant phosphorylation at Ser935 expressed in HEK293 cells at 1 to 3 uM after 90 mins by immunoblot analysis; type: cell-based
# [16] = biological target: Protein kinase C alpha type (Homo sapiens) (UniProt P17252); assay: Inhibition of PKCalpha assessed as residual activity at 10 uM relative to control
# [17] = Inhibition of CK2 assessed as residual activity at 1 uM relative to control
# [18] = system: Mus musculus; assay: Inhibition of LRRK2 phosphorylation at Ser935 in C57BL/6 mouse spleen at 10 mg/kg, po administered for 8 hrs followed by 2 hrs dosing; type: functional, organism-based; parameters: dose 10 mg/kg; outline: as §4
# [19] = biological target: T1, Leucine-rich repeat serine/threonine-protein kinase 2; assay: Inhibition of wild-type LRRK2 phosphorylation at Ser935 expressed in HEK293 cells at 0.1 to 0.3 uM after 90 mins by immunoblot analysis; type: cell-based; outline: as §2
# [20] = system: Mus musculus; assay: Inhibition of LRRK2 phosphorylation at Ser910 in C57BL/6 mouse brain at 10 to 50 mg/kg, po administered for 8 hrs followed by 2 hrs dosing; type: functional, organism-based; outline: as §4
# [21] = biological target: Dual specificity mitogen-activated protein kinase kinase 2 (Homo sapiens) (UniProt P36507); assay: Inhibition of MKK2 assessed as residual activity at 1 uM relative to control
# [22] = biological target: Serine/threonine-protein kinase PAK 5 (Homo sapiens) (UniProt Q9P286); assay: Inhibition of PAK5 assessed as residual activity at 10 uM relative to control
# [23] = biological target: Angiopoietin-1 receptor (Homo sapiens) (UniProt Q02763); assay: Inhibition of TIE2 assessed as residual activity at 10 uM relative to control; outline: as §1
# [24] = biological target: Dual specificity mitogen-activated protein kinase kinase 1 (Homo sapiens) (UniProt Q02750); assay: Inhibition of MKK1 assessed as residual activity at 10 uM relative to control
# [25] = biological target: Serine/threonine-protein kinase STK11 (Homo sapiens) (UniProt Q15831); assay: Inhibition of LKB1 assessed as residual activity at 1 uM relative to control
# [26] = biological target: Ephrin type-A receptor 2 (Homo sapiens) (UniProt P29317); assay: Inhibition of EPH-A2 assessed as residual activity at 1 uM relative to control; outline: as §3
# [27] = biological target: Dual specificity mitogen-activated protein kinase kinase 1 (Homo sapiens) (UniProt Q02750); assay: Inhibition of MKK1 assessed as residual activity at 1 uM relative to control
# [28] = biological target: Tyrosine-protein kinase BTK (Homo sapiens) (UniProt Q06187); assay: Inhibition of BTK assessed as residual activity at 1 uM relative to control; outline: as §3
# [29] = biological target: Cyclin-dependent kinase 2/cyclin A (Homo sapiens) (UniProt P24941+P20248+P78396); assay: Inhibition of CDK2-Cyclin A assessed as residual activity at 1 uM relative to control; type: protein-complex assay; outline: as §3
# [30] = biological target: Maternal embryonic leucine zipper kinase (Homo sapiens) (UniProt Q14680); assay: Inhibition of MELK assessed as residual activity at 1 uM relative to control
# [31] = biological target: Inhibitor of nuclear factor kappa-B kinase subunit beta (Homo sapiens) (UniProt O14920); assay: Inhibition of IKKbeta assessed as residual activity at 10 uM relative to control
# [32] = biological target: T1, Leucine-rich repeat serine/threonine-protein kinase 2; assay: Inhibition of wild-type LRRK2 phosphorylation at Ser910 expressed in HEK293 cells at 0.1 to 0.3 uM after 90 mins by immunoblot analysis; type: cell-based; outline: as §2
# [33] = biological target: Death-associated protein kinase 1 (Homo sapiens) (UniProt P53355); assay: Inhibition of DAPK1 assessed as residual activity at 1 uM relative to control; outline: as §3
# T1 sequence (Q5S007 whole entry): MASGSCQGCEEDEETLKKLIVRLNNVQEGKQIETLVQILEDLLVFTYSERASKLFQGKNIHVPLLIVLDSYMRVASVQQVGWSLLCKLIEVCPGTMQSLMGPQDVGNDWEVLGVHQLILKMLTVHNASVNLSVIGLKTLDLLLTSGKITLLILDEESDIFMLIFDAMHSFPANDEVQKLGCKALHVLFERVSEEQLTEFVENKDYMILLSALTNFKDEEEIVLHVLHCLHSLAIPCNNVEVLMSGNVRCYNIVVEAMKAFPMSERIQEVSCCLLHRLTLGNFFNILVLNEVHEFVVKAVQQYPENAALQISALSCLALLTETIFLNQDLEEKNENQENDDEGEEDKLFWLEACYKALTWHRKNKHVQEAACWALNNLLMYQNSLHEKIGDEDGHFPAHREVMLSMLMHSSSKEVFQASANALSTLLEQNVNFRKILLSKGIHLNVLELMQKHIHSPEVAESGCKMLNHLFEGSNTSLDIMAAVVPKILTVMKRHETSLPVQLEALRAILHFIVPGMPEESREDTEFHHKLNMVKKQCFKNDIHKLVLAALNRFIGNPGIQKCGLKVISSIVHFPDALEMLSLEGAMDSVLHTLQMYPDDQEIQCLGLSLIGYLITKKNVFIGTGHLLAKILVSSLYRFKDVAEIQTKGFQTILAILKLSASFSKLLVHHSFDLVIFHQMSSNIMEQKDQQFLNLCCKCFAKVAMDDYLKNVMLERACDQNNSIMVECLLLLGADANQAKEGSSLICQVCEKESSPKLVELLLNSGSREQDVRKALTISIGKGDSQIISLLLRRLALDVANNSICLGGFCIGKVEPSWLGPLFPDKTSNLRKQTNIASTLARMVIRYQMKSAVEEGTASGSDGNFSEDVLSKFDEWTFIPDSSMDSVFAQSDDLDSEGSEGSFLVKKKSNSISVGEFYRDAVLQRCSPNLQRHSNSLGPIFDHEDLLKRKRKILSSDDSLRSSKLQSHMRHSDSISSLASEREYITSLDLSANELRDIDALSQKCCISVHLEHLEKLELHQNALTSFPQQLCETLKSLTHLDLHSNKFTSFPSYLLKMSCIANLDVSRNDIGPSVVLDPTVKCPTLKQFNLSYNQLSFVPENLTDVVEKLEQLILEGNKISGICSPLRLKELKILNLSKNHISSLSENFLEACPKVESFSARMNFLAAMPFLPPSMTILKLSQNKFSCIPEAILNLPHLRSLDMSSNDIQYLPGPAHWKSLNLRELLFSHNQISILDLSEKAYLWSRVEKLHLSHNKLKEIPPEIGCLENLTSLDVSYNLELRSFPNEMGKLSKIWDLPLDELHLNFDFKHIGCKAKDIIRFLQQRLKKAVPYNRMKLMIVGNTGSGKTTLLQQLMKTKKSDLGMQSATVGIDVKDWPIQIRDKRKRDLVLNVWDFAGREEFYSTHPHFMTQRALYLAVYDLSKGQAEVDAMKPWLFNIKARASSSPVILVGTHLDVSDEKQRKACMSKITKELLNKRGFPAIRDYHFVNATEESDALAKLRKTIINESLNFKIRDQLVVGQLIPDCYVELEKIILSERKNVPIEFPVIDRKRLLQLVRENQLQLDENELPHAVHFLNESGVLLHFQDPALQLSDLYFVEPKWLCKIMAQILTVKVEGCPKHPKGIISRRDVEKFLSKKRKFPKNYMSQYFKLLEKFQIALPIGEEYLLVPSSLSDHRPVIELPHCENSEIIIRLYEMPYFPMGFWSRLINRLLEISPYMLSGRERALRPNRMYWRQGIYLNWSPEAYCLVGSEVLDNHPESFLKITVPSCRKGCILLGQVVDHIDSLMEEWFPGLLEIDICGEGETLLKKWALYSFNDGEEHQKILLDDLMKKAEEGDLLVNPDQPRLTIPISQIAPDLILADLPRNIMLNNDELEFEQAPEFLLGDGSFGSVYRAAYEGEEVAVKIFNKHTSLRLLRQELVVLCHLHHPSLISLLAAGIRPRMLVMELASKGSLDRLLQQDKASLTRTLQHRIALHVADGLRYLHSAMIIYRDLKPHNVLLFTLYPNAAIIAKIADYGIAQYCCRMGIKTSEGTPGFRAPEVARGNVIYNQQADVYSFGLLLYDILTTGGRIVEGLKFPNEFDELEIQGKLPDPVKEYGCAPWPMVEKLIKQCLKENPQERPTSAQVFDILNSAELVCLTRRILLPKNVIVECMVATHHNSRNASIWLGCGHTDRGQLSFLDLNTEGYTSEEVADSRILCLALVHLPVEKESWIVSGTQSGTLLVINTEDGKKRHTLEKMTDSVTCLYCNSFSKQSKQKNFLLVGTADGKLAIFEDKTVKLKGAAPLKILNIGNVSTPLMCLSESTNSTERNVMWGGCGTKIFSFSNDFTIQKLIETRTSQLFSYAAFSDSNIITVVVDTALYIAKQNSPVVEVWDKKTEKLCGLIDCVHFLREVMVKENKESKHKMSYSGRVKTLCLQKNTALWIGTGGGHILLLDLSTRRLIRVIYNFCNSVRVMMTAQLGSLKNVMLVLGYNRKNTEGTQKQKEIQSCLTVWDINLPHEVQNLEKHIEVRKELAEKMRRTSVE
# Sequence of Dual specificity mitogen-activated protein kinase kinase 1 (Homo sapiens) (Q02750 whole entry): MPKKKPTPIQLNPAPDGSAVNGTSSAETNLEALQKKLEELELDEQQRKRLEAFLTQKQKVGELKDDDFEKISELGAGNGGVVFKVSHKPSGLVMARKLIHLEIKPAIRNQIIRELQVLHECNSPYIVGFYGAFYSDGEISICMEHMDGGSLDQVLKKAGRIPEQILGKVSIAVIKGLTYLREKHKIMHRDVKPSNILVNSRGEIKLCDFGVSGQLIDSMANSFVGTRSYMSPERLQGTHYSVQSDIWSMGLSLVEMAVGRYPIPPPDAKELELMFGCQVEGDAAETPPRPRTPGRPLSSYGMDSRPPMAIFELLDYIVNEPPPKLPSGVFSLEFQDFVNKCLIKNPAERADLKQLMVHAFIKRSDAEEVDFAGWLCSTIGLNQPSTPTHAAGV
# Sequence of Serine/threonine-protein kinase PAK 5 (Homo sapiens) (Q9P286 whole entry, looked up): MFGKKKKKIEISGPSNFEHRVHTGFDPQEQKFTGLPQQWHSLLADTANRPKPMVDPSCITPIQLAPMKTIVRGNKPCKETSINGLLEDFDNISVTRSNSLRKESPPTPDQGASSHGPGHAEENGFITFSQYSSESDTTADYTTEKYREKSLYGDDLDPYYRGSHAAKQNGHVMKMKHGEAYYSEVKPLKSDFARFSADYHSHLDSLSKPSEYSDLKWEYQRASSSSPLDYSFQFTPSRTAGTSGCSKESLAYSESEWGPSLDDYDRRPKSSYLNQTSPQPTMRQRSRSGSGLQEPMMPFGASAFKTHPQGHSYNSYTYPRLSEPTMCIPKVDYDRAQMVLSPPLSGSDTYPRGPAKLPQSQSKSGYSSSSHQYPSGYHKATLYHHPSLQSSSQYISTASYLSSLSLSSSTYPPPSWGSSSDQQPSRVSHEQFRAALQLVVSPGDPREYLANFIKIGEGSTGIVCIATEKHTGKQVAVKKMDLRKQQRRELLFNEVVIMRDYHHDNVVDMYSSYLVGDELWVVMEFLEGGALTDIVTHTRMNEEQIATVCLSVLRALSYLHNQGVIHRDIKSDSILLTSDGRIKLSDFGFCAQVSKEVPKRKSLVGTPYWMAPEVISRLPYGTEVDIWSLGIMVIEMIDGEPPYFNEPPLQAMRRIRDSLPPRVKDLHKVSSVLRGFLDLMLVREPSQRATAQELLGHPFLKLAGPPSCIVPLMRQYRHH
# Sequence of Serine/threonine-protein kinase pim-2 (Homo sapiens) (Q9P1W9 whole entry, looked up): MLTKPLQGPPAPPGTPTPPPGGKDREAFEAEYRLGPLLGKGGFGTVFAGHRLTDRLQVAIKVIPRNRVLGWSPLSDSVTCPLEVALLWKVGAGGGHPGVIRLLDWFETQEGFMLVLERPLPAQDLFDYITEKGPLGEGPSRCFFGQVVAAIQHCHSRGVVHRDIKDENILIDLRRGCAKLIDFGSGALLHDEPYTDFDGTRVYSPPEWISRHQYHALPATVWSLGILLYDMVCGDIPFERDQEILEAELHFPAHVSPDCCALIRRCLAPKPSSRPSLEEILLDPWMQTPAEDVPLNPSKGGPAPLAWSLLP
# Sequence of Serine/threonine-protein kinase STK11 (Homo sapiens) (Q15831 whole entry): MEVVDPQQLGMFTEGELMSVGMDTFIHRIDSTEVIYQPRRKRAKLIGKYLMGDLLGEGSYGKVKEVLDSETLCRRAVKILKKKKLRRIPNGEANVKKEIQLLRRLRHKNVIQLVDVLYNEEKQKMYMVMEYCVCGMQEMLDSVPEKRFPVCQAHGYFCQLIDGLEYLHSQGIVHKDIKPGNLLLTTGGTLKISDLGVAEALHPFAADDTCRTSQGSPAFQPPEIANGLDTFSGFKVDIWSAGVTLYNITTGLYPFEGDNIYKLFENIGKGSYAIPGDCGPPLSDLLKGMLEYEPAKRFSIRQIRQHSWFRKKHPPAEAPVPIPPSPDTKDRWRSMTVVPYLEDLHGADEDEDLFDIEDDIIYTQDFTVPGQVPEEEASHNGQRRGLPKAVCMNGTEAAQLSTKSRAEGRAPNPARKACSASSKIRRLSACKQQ
# Sequence of Maternal embryonic leucine zipper kinase (Homo sapiens) (Q14680 whole entry, looked up): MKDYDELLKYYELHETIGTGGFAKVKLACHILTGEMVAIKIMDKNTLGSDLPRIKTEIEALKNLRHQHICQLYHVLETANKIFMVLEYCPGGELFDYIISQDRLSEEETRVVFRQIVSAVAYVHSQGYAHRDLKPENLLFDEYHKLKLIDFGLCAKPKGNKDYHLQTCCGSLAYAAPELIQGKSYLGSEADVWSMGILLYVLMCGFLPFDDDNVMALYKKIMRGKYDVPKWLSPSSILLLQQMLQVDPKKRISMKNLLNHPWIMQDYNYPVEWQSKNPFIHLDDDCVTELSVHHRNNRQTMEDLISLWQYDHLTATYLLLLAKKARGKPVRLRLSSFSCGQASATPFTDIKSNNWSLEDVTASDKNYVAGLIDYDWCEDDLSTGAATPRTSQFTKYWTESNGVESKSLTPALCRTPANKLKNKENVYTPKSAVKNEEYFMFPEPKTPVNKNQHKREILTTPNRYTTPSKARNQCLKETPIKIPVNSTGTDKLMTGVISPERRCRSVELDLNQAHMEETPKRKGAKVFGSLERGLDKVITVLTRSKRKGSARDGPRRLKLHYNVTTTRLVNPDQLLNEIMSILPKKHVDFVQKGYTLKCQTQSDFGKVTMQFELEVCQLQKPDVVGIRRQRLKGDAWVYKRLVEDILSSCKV
# Sequence of Leucine-rich repeat serine/threonine-protein kinase 2 (Homo sapiens), Q5S007 [A2016T] (Q5S007 whole entry A2016T): as the sequence (Q5S007 whole entry) above, with A2016T counted along it
smiles,measurement,setting,value
COc1cc(N2CCC(N3CCN(C)CC3)CC2)ccc1Nc1ncc(Cl)c(Nc2ccccc2S(=O)(=O)C(C)C)n1 [TAE-684],Activity,[1],93%
same,Activity,[2],79%
same,inhibition,[3],Dose-dependent effect
same,Activity,[4],104%
same,Activity,[5],38%
same,AUClast,[6],6374 ng·h/mL
same,Activity,[7],96%
same,Activity,[8],129%
same,Activity,[9],98%
same,Activity,[10],109%
same,Activity,[11],20%
same,Activity,[12],101%
same,Activity,[13],91%
same,inhibition,[14],inactive
same,inhibition,[15],Active
same,Activity,[16],122%
same,Activity,[17],75%
same,inhibition,[18],Active
same,inhibition,[19],Active
same,inhibition,[20],inactive
same,Activity,[21],69%
same,Activity,[22],35%
same,Activity,[23],5%
same,Activity,[24],30%
same,Activity,[25],94%
same,Activity,[26],70%
same,Activity,[27],91%
same,Activity,[28],53%
same,Activity,[29],68%
same,Activity,[30],71%
same,Activity,[31],107%
same,inhibition,[32],Active
same,Activity,[33],98%
